Most compounds without a hit are left out; they make up all but 4.2% or so of the library.
Autophagy mod: alters autophagy in cells; 190,000 compounds, 0.98% hits; calls only at 10 µM (by protocol); MEF GFP-LC3 puncta imaging; test concentration mostly 10 µM;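 active = percentage of spot-positive cells more than 3 SD above its plate mean, without a fluorescence outlier flag or 80% toxicity; inconclusive = no clear call, values can overlap the other calls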;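 also: spot-positive cell cutoff set from DMSO-treated cells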
Rad51 HR inh: blocks human Rad51 in homologous recombination; 200,000 compounds, 0.085% hits; hRad51 DNA strand exchange, fluorescence dequenching; inhibition, % at 10 µM;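 active = inhibition above 40% at the single screening dose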;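 also: 0% = DMSO control wells and 100% = blanks with heterologous ssDNA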
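Assay system: Human Rad51 nucleoprotein filaments preassembled on unlabelled ssDNA | Reagent: Donor/quencher-labelled 47-bp dsDNA substrate | Doses: One concentration, 10 µM final | Times: 37 °C 15-min filament assembly, 30-min compound preincubation, 15-min exchange | Technique: Fluorescein emission 520 nm, excitation 485 nm | Benchmarks: Plate control and blank wells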
Insulin prom up: MIN6 insulin promoter up-regulation | MIN6 insulin promoter-GFP reporter, high-content imaging; hits give high values | z-score at 5 µM | 190,000 compounds, 0.3% hits | AID 1625;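 active = z-score above 3 at 5 µM with at least 500 cells counted in the well; inconclusive = wells under 500 cells, flagged as cytotoxic or low count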
WT yeast gro inh: growth inhibition of WT yeast, mitochondrial fusion screen; 190,000 compounds, 2.1% hits; mitochondrial fusion phenotypic screen, WT strain; inhibition, % at 10 µM; AID 1362; in the data active = inhibition above about 58%; tested in S. cerevisiae
Cl transport mod: KCC2 (human) Cl- transport modulation. KCC2 cells, thallium flux FluoZin-2 fluorescence. B-score of Tl+ flux slope (higher = more flux/activation; lower = inhibition) at 10 µM. 190,000 compounds, 2.2% hits. AID 1456;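 active = thallium flux slope and its plate-corrected score both differing from the plate sample mean at a set confidence after two filtering rounds, in either direction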;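 also: slope of fluorescence scaled to starting intensity during 10 to 20 s after thallium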
Target sequence (Q9H2X9 whole entry, looked up): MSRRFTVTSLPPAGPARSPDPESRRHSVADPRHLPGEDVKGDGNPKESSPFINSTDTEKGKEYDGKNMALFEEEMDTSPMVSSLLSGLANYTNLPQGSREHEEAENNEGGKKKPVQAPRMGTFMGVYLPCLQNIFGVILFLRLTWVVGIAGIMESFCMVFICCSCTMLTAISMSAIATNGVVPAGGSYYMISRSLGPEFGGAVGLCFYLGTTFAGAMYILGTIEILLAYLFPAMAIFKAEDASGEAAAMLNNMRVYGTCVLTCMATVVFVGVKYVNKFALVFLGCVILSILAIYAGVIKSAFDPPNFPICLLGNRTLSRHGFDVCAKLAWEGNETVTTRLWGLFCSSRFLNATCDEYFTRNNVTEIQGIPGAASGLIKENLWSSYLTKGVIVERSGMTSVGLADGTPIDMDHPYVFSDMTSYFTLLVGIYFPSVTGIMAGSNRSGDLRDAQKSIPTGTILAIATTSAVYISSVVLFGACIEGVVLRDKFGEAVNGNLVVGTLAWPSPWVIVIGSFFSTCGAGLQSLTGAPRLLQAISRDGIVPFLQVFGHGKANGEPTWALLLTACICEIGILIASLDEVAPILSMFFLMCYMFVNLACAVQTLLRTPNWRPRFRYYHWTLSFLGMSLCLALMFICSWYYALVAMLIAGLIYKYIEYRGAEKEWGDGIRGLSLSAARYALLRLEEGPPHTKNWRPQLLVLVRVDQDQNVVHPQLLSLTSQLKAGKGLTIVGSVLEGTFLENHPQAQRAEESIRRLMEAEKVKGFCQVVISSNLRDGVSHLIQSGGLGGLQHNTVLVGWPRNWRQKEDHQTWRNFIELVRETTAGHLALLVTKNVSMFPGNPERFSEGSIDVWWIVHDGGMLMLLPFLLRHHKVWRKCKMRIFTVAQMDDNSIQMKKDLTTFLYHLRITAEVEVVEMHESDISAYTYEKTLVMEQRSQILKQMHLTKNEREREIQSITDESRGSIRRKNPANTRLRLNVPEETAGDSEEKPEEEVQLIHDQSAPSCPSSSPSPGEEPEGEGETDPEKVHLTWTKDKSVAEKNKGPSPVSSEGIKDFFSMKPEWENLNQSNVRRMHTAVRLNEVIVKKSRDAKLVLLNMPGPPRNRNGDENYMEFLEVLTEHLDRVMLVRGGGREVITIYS
SKKanGAS inh: SKKanGAS growth inhibition; S. pyogenes SKKanGAS, kanamycin growth, BacTiter-Glo, 6 h; inhibition, % at 7.5 µM; 300,000 compounds, 1.3% hits; AID 1662;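 active = mean replicate score, as percent of positive control median, at least 50; inconclusive = mean below 50 but one replicate at or above 50; inactive = mean and every replicate below 50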;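 also: strain carries kanamycin resistance gene driven by streptokinase promoter and grows in 40 µg/ml kanamycin; loss of luminescence reflects streptokinase promoter inhibition or plain growth inhibition; 0% = median of DMSO wells and 100% = positive control at its reference dose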
Active calls of the source: *; i = inactive; ? = inconclusive; . = no result given; + = active, no number.

SMILES	Autophagy mod	Rad51 HR inh	Insulin prom up	WT yeast gro inh	Cl transport mod	SKKanGAS inh
CCOC(=O)c1c(C)[nH]c(C(=O)N/N=C/c2cc([N+](=O)[O-])ccc2O)c1C	.	.	.	.	.	80*
COc1ccccc1NC(=O)/C(C#N)=C/C=C/c1ccco1	+	3	.	-5	0.48	-8
O=C(NNC(=O)c1ccccc1OCc1ccccc1Cl)c1csc(N2CCOCC2)n1	.	.	.	.	.	60*
CC(C)CC(O)C1CCN(C(=O)CCc2nnc(-c3ccccc3)o2)CC1 (centres undefined)	i	1	0.53	3	0.66	-4
COc1cc(CN2CCNC(=O)C2CC(=O)N2CCc3ccccc3C2)cc(OC)c1 (centres undefined)	i	1	.	4	.	5
Nc1c(C(=O)Nc2nc3ccccc3s2)sc2nc(-c3cccs3)ccc12	+	-352	.	8	.	50*
Clc1ccc(-c2nnc(NCc3ccccc3)c3ccccc23)cc1	i	-13	-0.24	73*	1.1	12
COCCn1c(N)c(N(Cc2ccccc2)C(=O)c2ccc(-c3ccc(Cl)cc3)o2)c(=O)[nH]c1=O	.	.	.	.	.	1
Cc1ccc(-c2cc3nc(-c4ccc(Br)cc4)cc(N)n3n2)cc1	i	1	0.98	-10	-0.039	75*
O=[N+]([O-])c1ccc(/C=N/Nc2nc(N3CCCCCC3)nc(N3CCCCCC3)n2)o1	?	.	.	63*	-0.33	75*
CCC1CCCCN1S(=O)(=O)c1ccc(NC(=O)CSc2ncccc2C(=O)O)cc1 (centres undefined)	+	6	0.62	7	0.14	5
C1CCN(CCCNC2C3CC4CC(C3)CC2C4)C1 (centres undefined)	i	2	0.05	-13	0.38	1
COc1ccccc1NC(=O)N(Cc1cc2cc(OC)c(OC)cc2[nH]c1=O)CC1CCCO1 (centres undefined)	i	1	-0.74	-2	-3.3*	10
COc1ccc(C(=O)CSc2nc(-c3ccccn3)nc(C)c2Cl)cc1	.	19	-1.4	.	-1.4	88*
Cc1ccc2[nH]c3c(N4CCN(Cc5ccc6c(c5)OCO6)CC4)ncnc3c2c1	i	.	?	-7	.	.
O=C(c1ccc(CS(=O)c2ccc(F)cc2)o1)N1CCN(C2CCCCC2)CC1 (centres undefined)	.	.	.	.	.	7
Cc1cc(C)cc(-n2c(=O)c3sccc3n(CC(=O)NCc3ccco3)c2=O)c1	i	-2	4.6*	19	.	1
COc1cccc(-c2cc(CC3(O)CCN(CCCc4ccccc4)CC3)on2)c1	.	.	.	.	.	6
Cc1ccc(CC2CC(=O)N(c3cc(Cl)ccn3)C2=O)cc1 (centres undefined)	.	-9	0.46	.	-0.77	5
CC(=O)O[C@]1(C(C)=O)CCC2C3C=C(C)C4=CC(=O)CC[C@]4(C)C3CC[C@@]21C (some centres undefined)	.	.	.	.	.	1
O=C(c1ccc2c3n(nc2c1)-c1ccccc1CO3)N1CCOCC1	.	10	-0.78	.	-1.7	37
Cc1ccc(-n2ncc(C(=O)Nc3cc(Cl)cc(Cl)c3)c2C2CCNCC2)cc1C	+	-13	?	18	-1.2	-6
CCCCN(CCCC)c1cc(C)nc(-c2ccccc2O)n1	i	-10	-0.25	41	-0.24	54*
CCN(CC)S(=O)(=O)c1cccc(C(=O)NCC2CCCCC2)c1	.	.	.	.	.	-8
CC1CCCC(C)N1S(=O)(=O)c1ccc(NC(=O)CCn2cnc3ccccc3c2=O)cc1 (centres undefined)	i	126*	.	-6	0.83	-3
SMILES	Autophagy mod	Rad51 HR inh	Insulin prom up	WT yeast gro inh	Cl transport mod	SKKanGAS inh
N#C/C(=C\C=C\c1ccccc1)c1nc(-c2ccc3c(c2)OCO3)cs1	+	-168	0.42	-1	i	-13
CCCCNc1c(-c2ccc(SC(C)CC)cc2)nc2ccccn12 (centres undefined)	.	.	.	.	.	78*
N#Cc1cc2c(nc1S(=O)(=O)Cc1ccccc1)CCCC2	i	-1	0.4	-3	0.66	-4
CCOC(=O)c1c(C)nc2sc(C(N)=O)c(N)c2c1-c1ccc(OC)cc1	i	17	0.9	15	-0.041	-3
Cc1ccc(C(=O)N2CCN3C(=O)c4ccccc4C23c2ccc(Cl)cc2)cc1 (centres undefined)	+	-4	-0.62	-18	-0.26	13
O=C(CNC(=O)c1ccc(Cl)cc1Cl)Nc1ccc(F)cc1	.	.	0.27	.	-2.4	3
Cc1cc(C)cc(NC(=O)/C=C/c2ccc([N+](=O)[O-])s2)c1	i	-1	6*	11	-0.45	17
CN1CC=C2C(C#N)=C(N)C(C#N)(C#N)[C@H](c3cccs3)[C@H]2C1	+	-39	.	2	-0.59	-11
O=C(O)c1cccc(NC(=S)NC(NC(=O)c2cccc([N+](=O)[O-])c2)C(Cl)(Cl)Cl)c1 (centres undefined)	.	25	-0.25	.	-0.8	7
